Data on 4 molecules can be found in ChEMBL document CHEMBL4706746, “Structural and in Vitro Functional Characterization of a Menthyl TRPM8 Antagonist Indicates Species-Dependent Regulation” (ACS Med Chem Lett, 2021).

What all share (format): cell-based
Assay [1] has as its target T1, Transient receptor potential cation channel subfamily M member 8 (Homo sapiens, UniProt Q7Z2W7). Briefly: Antagonist activity at recombinant human TRPM8 transiently expressed in HEK293 cells assessed as inhibition of menthol-induced calcium flux by whole-cell patch-clamp electrophysiological method. Summed up: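 Whole-cell patch clamp of HEK293 cells transiently transfected with human TRPM8. Currents were evoked by 500 μM menthol and recorded at +80 mV. Test compound was applied at 1 nM–0.1 mM. Currents were normalized and fitted for IC50. n = 3 cells, SEM.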
Target sequence in this assay (Q7Z2W7 whole entry): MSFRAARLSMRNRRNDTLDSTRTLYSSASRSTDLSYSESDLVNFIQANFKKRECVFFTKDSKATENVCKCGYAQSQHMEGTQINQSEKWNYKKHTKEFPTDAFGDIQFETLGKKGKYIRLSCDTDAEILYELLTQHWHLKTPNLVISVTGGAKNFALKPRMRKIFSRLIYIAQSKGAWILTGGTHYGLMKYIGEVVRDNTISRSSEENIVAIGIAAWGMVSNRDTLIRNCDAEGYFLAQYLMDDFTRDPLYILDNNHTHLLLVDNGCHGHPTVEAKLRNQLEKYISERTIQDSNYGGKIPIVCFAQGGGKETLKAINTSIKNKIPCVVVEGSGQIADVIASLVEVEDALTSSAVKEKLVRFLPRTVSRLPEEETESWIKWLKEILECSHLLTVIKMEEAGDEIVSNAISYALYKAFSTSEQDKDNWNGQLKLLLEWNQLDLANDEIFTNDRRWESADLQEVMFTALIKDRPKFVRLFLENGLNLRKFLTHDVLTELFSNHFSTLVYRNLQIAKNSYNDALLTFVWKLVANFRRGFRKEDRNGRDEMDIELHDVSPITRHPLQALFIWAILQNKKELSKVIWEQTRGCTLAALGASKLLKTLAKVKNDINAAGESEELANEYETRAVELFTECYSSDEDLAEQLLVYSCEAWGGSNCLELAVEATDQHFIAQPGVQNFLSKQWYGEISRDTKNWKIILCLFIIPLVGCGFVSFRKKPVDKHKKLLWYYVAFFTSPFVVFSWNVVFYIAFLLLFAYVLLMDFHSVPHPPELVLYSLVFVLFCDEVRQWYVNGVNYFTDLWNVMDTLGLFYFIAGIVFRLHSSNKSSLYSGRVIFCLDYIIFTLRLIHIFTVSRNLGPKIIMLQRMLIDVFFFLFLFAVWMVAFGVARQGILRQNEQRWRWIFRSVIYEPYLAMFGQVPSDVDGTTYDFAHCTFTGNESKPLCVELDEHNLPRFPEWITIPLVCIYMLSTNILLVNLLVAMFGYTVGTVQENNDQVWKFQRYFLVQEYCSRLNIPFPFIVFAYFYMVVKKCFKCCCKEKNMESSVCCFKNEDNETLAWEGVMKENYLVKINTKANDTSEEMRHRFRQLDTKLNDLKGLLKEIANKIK

Assay [2] has as its target T2, Transient receptor potential cation channel subfamily M member 8 (Rattus norvegicus, UniProt Q8R455). Briefly: Antagonist activity at recombinant rat TRPM8 stably expressed in HEK293 cells assessed as inhibition of icilin-induced intracellular calcium level preincubated for 5 mins followed by icilin addition by Fluo-4Am dye based fluorescence assay. In general terms: Calcium flux is commonly read through the fluorescence of an indicator in the cells.

The target in assay [3] is Transient receptor potential cation channel subfamily A member 1 (Rattus norvegicus, UniProt Q6RI86). The assay is described as follows: Agonist activity at recombinant rat TRPA1 stably expressed in HEK293 cells assessed as increase in intracellular calcium release by Fluo-4AM dye based fluorescence assay.
Assay [4] addresses T1, Transient receptor potential cation channel subfamily M member 8. Briefly: Antagonist activity at TRPM8 (unknown origin) expressed in CHO cells assessed as inhibition of D-1607-induced reduction in cell viability by measuring cell viability at 10 uM by celltiter-glo ATP chemiluminescence assay relative to control. The following applies: filed as antagonist.
Target sequence in this assay (Q7Z2W7 whole entry, looked up): as the sequence (Q7Z2W7 whole entry) above
Assay [5] has as its target Transient receptor potential cation channel subfamily V member 1 (Homo sapiens) (UniProt Q8NER1). The assay is described as follows: Antagonist activity at recombinant human TRPV1 stably expressed in HEK293 cells assessed as inhibition of capsaicin-induced calcium flux at 66.7 uM preincubated for 5 mins followed by capsaicin addition and measured after 180 secs by Fluo-8 Calcium dye based fluorescence assay relative to control. The note with it: time 8.0 min. Summed up:
(§1)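 Ca2+ flux assay in HEK293 cells stably expressing human TRPA1 or TRPV1. Test compound was given at 66.7–333 μM, then cells were challenged with agonist at its EC80: AITC 10 μM for TRPA1, capsaicin 0.1 μM for TRPV1. % inhibition is normalized to the EC80 agonist response. n = 3.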

Assay [6] concerns the target T1, Transient receptor potential cation channel subfamily M member 8. Briefly: Antagonist activity at recombinant human TRPM8 stably expressed in HEK293 cells assessed as inhibition of menthol-induced intracellular calcium level by Fluo-4NW probe based fluorescence assay. In outline:
(§2)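 Fluo-4 NW calcium imaging in HEK293 cells expressing human or rat TRPM8. Agonist was 500 nM icilin or 100 μM menthol, with test compound at 0.1–10 μM. IC50 was taken from concentration–response curves. Mean ± SEM, n = 3, N = 3.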
Target sequence in this assay (Q7Z2W7 whole entry): as above

The target of assay [7] is Transient receptor potential cation channel subfamily A member 1 (Homo sapiens) (UniProt O75762). The assay is described as follows: Agonist activity at recombinant human TRPA1 stably expressed in HEK293 cells at 133 uM measured after 180 secs by Fluo-8 Calcium dye based fluorescence assay relative to control. The note with it: time 180.0 sec. Summed up: (§3)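 Ca2+ flux assay in HEK293 cells stably expressing human TRPA1 or TRPV1. Test concentrations were 66.7–333 μM, applied alone. Response is expressed as % activation, normalized to the Emax agonist concentration: AITC 300 μM for TRPA1, capsaicin 3 μM for TRPV1. n = 3.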

The target in assay [8] is Transient receptor potential cation channel subfamily V member 1 (Homo sapiens) (UniProt Q8NER1). The assay is described as follows: Agonist activity at recombinant human TRPV1 stably expressed in HEK293 cells at 133 uM measured after 180 secs by Fluo-8 Calcium dye based fluorescence assay relative to control. The note with it: time 180.0 sec. In outline: as §3
For assay [9] the target is unchanged. Briefly: Antagonist activity at recombinant human TRPV1 stably expressed in HEK293 cells assessed as inhibition of capsaicin-induced calcium flux at 333 uM preincubated for 5 mins followed by capsaicin addition and measured after 180 secs by Fluo-8 Calcium dye based fluorescence assay relative to control. The note with it: time 8.0 min. In outline:
as §1

For assay [10] the target is unchanged. Briefly: Agonist activity at recombinant human TRPV1 stably expressed in HEK293 cells at 200 uM measured after 180 secs by Fluo-8 Calcium dye based fluorescence assay relative to control. The note with it: time 180.0 sec. Summed up: as §3
Assay [11] deals with T2, Transient receptor potential cation channel subfamily M member 8. The assay is described as follows: Antagonist activity at recombinant rat TRPM8 stably expressed in HEK293 cells assessed as inhibition of icilin-induced intracellular calcium level by Fluo-4NW probe based fluorescence assay. Summed up: as §2
Assay [12] has the same target. The assay is described as follows: Antagonist activity at recombinant rat TRPM8 stably expressed in HEK293 cells assessed as inhibition of menthol-induced intracellular calcium level by Fluo-4NW probe based fluorescence assay. Summed up:
as §2

Assay [13] deals with Transient receptor potential cation channel subfamily A member 1 (Homo sapiens) (UniProt O75762). The assay is described as follows: Antagonist activity at recombinant human TRPA1 stably expressed in HEK293 cells assessed as inhibition of AITC-induced calcium flux at 333 uM preincubated for 5 mins followed by AITC addition and measured after 180 secs by Fluo-8 Calcium dye based fluorescence assay relative to control. The note with it: time 8.0 min. In outline: as §1

The target is the same in assay [14]. Briefly: Agonist activity at recombinant human TRPA1 stably expressed in HEK293 cells at 333 uM measured after 180 secs by Fluo-8 Calcium dye based fluorescence assay relative to control. The note with it: time 180.0 sec. Summed up: as §3
In assay [15] the target is T1, Transient receptor potential cation channel subfamily M member 8. Briefly: Antagonist activity at recombinant human TRPM8 stably expressed in HEK293 cells assessed as inhibition of icilin-induced intracellular calcium level by Fluo-4NW probe based fluorescence assay. Summed up:
as §2
Target sequence in this assay (Q7Z2W7 whole entry): as above

The target of assay [16] is Transient receptor potential cation channel subfamily V member 1 (Homo sapiens) (UniProt Q8NER1). Briefly: Antagonist activity at recombinant human TRPV1 stably expressed in HEK293 cells assessed as inhibition of capsaicin-induced calcium flux at 200 uM preincubated for 5 mins followed by capsaicin addition and measured after 180 secs by Fluo-8 Calcium dye based fluorescence assay relative to control. The note with it: time 8.0 min. Summed up: as §1

Assay [17] has the same target. Briefly: Antagonist activity at recombinant human TRPV1 stably expressed in HEK293 cells assessed as inhibition of capsaicin-induced calcium flux at 267 uM preincubated for 5 mins followed by capsaicin addition and measured after 180 secs by Fluo-8 Calcium dye based fluorescence assay relative to control. The following applies: time 8.0 min. In outline: as §1
The species named for assay [18] is Homo sapiens. Briefly: Selectivity ratio of IC50 for antagonist activity at human TRPA1 stably expressed in HEK293 cells to IC50 for antagonist activity at recombinant human TRPM8 stably expressed in HEK293 cells.
Assay [19] concerns the target Transient receptor potential cation channel subfamily V member 1 (Homo sapiens) (UniProt Q8NER1). The assay is described as follows: Agonist activity at recombinant human TRPV1 stably expressed in HEK293 cells at 267 uM measured after 180 secs by Fluo-8 Calcium dye based fluorescence assay relative to control. The following applies: time 180.0 sec. Summed up: as §3

Assay [20] deals with Transient receptor potential cation channel subfamily A member 1 (Homo sapiens) (UniProt O75762). Briefly: Antagonist activity at recombinant human TRPA1 stably expressed in HEK293 cells assessed as inhibition of AITC-induced calcium flux at 267 uM preincubated for 5 mins followed by AITC addition and measured after 180 secs by Fluo-8 Calcium dye based fluorescence assay relative to control. The note with it: time 8.0 min. In outline:
as §1

The target of assay [21] is Transient receptor potential cation channel subfamily V member 1 (Homo sapiens) (UniProt Q8NER1). The assay is described as follows: Agonist activity at recombinant human TRPV1 stably expressed in HEK293 cells at 66.7 uM measured after 180 secs by Fluo-8 Calcium dye based fluorescence assay relative to control. The note with it: time 180.0 sec. In outline:
as §3

The species named for assay [22] is Homo sapiens. Briefly: Selectivity ratio of IC50 for antagonist activity at human TRPV1 stably expressed in HEK293 cells to IC50 for antagonist activity at recombinant human TRPM8 stably expressed in HEK293 cells.
In assay [23] the target is Transient receptor potential cation channel subfamily A member 1 (Homo sapiens) (UniProt O75762). Briefly: Agonist activity at recombinant human TRPA1 stably expressed in HEK293 cells at 200 uM measured after 180 secs by Fluo-8 Calcium dye based fluorescence assay relative to control. The following applies: time 180.0 sec. In outline:
as §3

Assay [24] shares this target. The assay is described as follows: Antagonist activity at recombinant human TRPA1 stably expressed in HEK293 cells assessed as inhibition of AITC-induced calcium flux at 66.7 uM preincubated for 5 mins followed by AITC addition and measured after 180 secs by Fluo-8 Calcium dye based fluorescence assay relative to control. The following applies: time 8.0 min. Summed up: as §1

Assay [25] shares this target. The assay is described as follows: Agonist activity at recombinant human TRPA1 stably expressed in HEK293 cells at 267 uM measured after 180 secs by Fluo-8 Calcium dye based fluorescence assay relative to control. The following applies: time 180.0 sec. In outline:
as §3

Assay [26] has the same target. Briefly: Antagonist activity at recombinant human TRPA1 stably expressed in HEK293 cells assessed as inhibition of AITC-induced calcium flux at 200 uM preincubated for 5 mins followed by AITC addition and measured after 180 secs by Fluo-8 Calcium dye based fluorescence assay relative to control. The note with it: time 8.0 min. Summed up: as §1
Assay [27] deals with Transient receptor potential cation channel subfamily V member 1 (Homo sapiens) (UniProt Q8NER1). Briefly: Agonist activity at recombinant human TRPV1 stably expressed in HEK293 cells at 333 uM measured after 180 secs by Fluo-8 Calcium dye based fluorescence assay relative to control. The following applies: time 180.0 sec. Summed up:
as §3

Assay [28] deals with Transient receptor potential cation channel subfamily A member 1 (Homo sapiens) (UniProt O75762). The assay is described as follows: Agonist activity at recombinant human TRPA1 stably expressed in HEK293 cells at 66.7 uM measured after 180 secs by Fluo-8 Calcium dye based fluorescence assay relative to control. The following applies: time 180.0 sec. In outline: as §3
In assay [29] the target is Transient receptor potential cation channel subfamily V member 1 (Homo sapiens) (UniProt Q8NER1). The assay is described as follows: Antagonist activity at recombinant human TRPV1 stably expressed in HEK293 cells assessed as inhibition of capsaicin-induced calcium flux at 133 uM preincubated for 5 mins followed by capsaicin addition and measured after 180 secs by Fluo-8 Calcium dye based fluorescence assay relative to control. The following applies: time 8.0 min. Summed up:
as §1

In assay [30] the target is Transient receptor potential cation channel subfamily A member 1 (Homo sapiens) (UniProt O75762). The assay is described as follows: Antagonist activity at recombinant human TRPA1 stably expressed in HEK293 cells assessed as inhibition of AITC-induced calcium flux at 133 uM preincubated for 5 mins followed by AITC addition and measured after 180 secs by Fluo-8 Calcium dye based fluorescence assay relative to control. The following applies: time 8.0 min. Summed up: as §1

Molecules are shown by their SMILES. pEC50, pIC50: −log10 of the molar value. A value given as a limit tells only on which side of the number the result lay.

T2 sequence (Q8R455 whole entry): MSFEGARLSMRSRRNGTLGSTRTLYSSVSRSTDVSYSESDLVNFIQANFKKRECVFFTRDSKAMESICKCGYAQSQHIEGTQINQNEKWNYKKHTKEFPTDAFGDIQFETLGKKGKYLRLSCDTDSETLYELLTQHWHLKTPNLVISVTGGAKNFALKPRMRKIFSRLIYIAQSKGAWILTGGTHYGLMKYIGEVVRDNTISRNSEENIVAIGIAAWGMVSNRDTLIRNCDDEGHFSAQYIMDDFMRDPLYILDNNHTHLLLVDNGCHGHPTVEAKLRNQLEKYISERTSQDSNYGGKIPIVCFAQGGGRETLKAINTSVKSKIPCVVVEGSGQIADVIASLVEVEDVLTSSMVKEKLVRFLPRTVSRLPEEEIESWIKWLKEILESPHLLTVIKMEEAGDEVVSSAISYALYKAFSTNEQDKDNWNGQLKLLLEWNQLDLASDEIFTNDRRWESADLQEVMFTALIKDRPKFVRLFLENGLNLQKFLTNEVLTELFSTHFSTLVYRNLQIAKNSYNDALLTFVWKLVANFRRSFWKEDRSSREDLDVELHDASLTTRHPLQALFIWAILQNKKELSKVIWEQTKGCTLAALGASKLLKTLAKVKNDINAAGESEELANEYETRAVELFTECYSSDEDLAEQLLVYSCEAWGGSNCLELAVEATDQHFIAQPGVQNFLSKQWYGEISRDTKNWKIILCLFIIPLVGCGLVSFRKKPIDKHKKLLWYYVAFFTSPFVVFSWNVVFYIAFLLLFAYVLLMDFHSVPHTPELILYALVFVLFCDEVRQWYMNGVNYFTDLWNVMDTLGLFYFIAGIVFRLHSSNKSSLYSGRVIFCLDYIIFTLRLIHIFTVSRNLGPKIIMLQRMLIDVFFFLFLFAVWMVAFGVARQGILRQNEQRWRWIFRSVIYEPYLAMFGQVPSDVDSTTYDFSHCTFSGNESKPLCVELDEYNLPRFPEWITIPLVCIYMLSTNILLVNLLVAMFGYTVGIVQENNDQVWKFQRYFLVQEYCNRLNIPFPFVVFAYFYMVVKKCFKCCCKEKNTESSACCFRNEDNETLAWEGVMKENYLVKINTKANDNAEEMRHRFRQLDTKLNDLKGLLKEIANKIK
Sequence of Transient receptor potential cation channel subfamily A member 1 (Homo sapiens) (O75762 whole entry): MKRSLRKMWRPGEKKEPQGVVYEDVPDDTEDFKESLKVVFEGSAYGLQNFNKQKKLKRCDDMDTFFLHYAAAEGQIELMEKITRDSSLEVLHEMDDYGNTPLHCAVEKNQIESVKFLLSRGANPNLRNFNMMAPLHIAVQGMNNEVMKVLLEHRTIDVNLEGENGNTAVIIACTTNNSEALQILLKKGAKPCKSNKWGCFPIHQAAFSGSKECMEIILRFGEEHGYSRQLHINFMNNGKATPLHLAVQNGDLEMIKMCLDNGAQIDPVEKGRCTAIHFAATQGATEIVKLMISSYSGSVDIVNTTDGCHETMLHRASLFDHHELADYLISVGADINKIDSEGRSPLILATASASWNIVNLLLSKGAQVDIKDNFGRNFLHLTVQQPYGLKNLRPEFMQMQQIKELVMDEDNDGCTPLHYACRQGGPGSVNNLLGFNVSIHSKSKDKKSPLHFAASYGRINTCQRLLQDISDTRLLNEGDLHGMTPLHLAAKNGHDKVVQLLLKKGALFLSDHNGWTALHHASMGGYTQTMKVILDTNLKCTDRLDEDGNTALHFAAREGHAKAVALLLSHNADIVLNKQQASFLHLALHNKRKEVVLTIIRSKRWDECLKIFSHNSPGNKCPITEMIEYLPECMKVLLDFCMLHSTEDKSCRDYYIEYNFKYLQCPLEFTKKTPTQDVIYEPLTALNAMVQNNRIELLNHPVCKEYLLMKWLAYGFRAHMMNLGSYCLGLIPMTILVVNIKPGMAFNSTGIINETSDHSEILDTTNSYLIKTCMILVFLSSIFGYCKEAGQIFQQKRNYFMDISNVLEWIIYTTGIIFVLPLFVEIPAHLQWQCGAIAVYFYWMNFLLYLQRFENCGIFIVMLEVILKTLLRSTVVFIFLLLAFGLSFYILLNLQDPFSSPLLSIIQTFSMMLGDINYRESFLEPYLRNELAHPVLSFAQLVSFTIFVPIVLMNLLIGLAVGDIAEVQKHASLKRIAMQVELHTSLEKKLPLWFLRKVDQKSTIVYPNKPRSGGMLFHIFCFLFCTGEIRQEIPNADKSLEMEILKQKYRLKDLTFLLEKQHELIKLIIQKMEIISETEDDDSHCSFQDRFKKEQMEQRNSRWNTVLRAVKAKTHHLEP
Sequence of Transient receptor potential cation channel subfamily V member 1 (Homo sapiens) (Q8NER1 whole entry): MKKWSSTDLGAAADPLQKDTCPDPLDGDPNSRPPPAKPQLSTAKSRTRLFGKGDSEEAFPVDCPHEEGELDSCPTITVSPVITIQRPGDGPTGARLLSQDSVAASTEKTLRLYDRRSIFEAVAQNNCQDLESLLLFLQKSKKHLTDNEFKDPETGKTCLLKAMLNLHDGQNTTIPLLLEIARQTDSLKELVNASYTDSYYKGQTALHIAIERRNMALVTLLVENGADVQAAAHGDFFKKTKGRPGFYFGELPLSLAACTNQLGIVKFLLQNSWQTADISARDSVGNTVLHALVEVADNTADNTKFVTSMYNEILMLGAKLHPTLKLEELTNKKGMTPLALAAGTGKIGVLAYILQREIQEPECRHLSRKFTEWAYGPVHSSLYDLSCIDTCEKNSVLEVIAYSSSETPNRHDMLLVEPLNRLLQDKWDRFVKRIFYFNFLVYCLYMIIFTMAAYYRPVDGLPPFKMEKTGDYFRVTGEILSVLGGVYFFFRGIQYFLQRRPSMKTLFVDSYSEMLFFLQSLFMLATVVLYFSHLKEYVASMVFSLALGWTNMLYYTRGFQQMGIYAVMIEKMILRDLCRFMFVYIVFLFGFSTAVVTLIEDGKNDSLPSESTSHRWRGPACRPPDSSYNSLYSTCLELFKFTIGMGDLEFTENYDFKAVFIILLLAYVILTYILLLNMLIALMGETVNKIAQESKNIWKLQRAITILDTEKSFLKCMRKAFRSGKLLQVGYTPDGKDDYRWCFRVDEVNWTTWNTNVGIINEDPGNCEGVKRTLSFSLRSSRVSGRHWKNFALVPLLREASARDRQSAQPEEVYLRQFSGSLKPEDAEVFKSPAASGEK

Take `C=C1[C@H](C)CC[C@@H](C(C)C)[C@@H]1OC(=O)c1ccccc1`: the pIC50 – broadly, −log10 of the IC50, conventionally taken in molar units – in assay [1] is 5.70.

Regarding `C=C(C)[C@@H]1CCC(C)=C[C@H]1c1c(O)cc(CCC)cc1O` [CANNABIDIVARIN], in assay [2], the negative logarithm of the IC50 (pIC50) was 6.05. The negative-log EC50 (pEC50) (in general, the EC50 on a negative log10 scale, so that one unit is a factor of ten) in [3] was 6.38.

As for `CC(C)[C@@H]1CC[C@@H](C)C[C@H]1OC(=O)N1CCc2ccccc2C1`, the Activity in [4] worked out at 112%.

As to `CC(C)[C@@H]1CC[C@@H](C)C[C@H]1NC(=O)c1ccc(-c2ccccc2)cc1`, the inhibition (commonly the change of the read-out against control, counted positive when it falls) in assay [5] was -3.6%; in assay [9] it was 7.64%; in assay [13], 11.9%; in assay [16], -5.89%; in assay [17], 6.79%; in assay [20] it was 16.8%. Moreover, the inhibition is 18.3% in [24], 18.7% in [26], -7.44% in assay [29] and 24.9% in [30]. The pIC50 in assay [6] was 6.09; in [11] it was 6.28; in assay [12], 6.93; in [15], 5.74; in assay [1] it was 6.15. Further, the Activity is -0.2% in assay [7]; 3.6% in [8]; 4.8% in assay [10]; 3.4% in [14]; 4.57% in [19]; 1.3% in assay [21]. For the same molecule, the Activity is 0.95% in [23], 2.1% in assay [25], 7.9% in assay [27] and -0.83% in [28]. In addition, the Ratio IC50 in the assay filed under Homo sapiens [18] and in the assay listed under Homo sapiens [22] was over 400 throughout.
